Measured values of several laboratories.
Each line is one published result; the experiments were not run side by side.
Method: competition with immobilised ligand
RPS6KA1 N-terminal kinase domain: Ribosomal protein S6 kinase alpha-1, N-terminal kinase domain (RPS6KA1, Homo sapiens, UniProt Q15418)
RPS6KA1 C-terminal kinase domain: Ribosomal protein S6 kinase alpha-1, C-terminal kinase domain (RPS6KA1, Homo sapiens, UniProt Q15418)

O=C(NCC1CCOCC1)c1n[nH]cc1NC(=O)c1c(F)cccc1F
remaining binding (RPS6KA1 N-terminal kinase domain; binding; 1 µM): 93%

CCN1CCN(Cc2ccc(C(=O)Nc3ccc(C)c(Oc4ccc5c(c4)CC(=O)N5)c3)cc2C(F)(F)F)CC1
remaining binding (RPS6KA1 C-terminal kinase domain; binding; 1 µM): 95%

O=C(NS(=O)(=O)c1ccc(NCC2CCOCC2)c([N+](=O)[O-])c1)c1ccc(N2CCN(Cc3ccc(C(F)(F)F)cc3-c3ccc(Cl)cc3)CC2)cc1Oc1cnc2[nH]ccc2c1
remaining binding (RPS6KA1 N-terminal kinase domain; cell-free assay; 1 µM): 95%

CN(C)c1nccc(-c2cnn3ncccc23)n1
remaining binding (RPS6KA1 C-terminal kinase domain; binding; 1 µM): 100%

COc1ncc2cc3ccccc3nc2c1C#N
remaining binding (RPS6KA1 C-terminal kinase domain; cell-free assay; 5 µM): 49%

COc1cnc(Nc2cccc(S(N)(=O)=O)c2)nc1N1CCN(c2ccccc2)C(=O)C1
remaining binding (RPS6KA1 N-terminal kinase domain; binding; 1 µM): 100%

O=C(NCCCN1CCOCC1)c1ccc(Nc2nccc(-c3cc4ccccc4s3)n2)cc1
remaining binding (RPS6KA1 N-terminal kinase domain; binding; 1 µM): 87%

CO[C@@H](C)c1c(Nc2ccc([C@H](N(C)C(=O)C3CCS(=O)(=O)CC3)C(F)(F)F)cc2)cnc2cc(Cl)nn12
remaining binding (RPS6KA1 C-terminal kinase domain; cell-free assay; 1 µM): 91%

C=CC(=O)N1CCC(C(=O)NCC(=O)N2CCN(c3nc(-c4cnc(N)nc4C(F)F)nc(N4CCOCC4)n3)CC2)CC1
remaining binding (RPS6KA1 C-terminal kinase domain; binding; 1 µM): 100%

O=C(NCc1ncc(C(F)(F)F)cc1Cl)c1ccc2c(c1)C1(CCS(=O)(=O)CC1)[C@H](C1CC1)N2S(=O)(=O)c1ccc(F)cc1
remaining binding (RPS6KA1 N-terminal kinase domain; cell-free assay; 1 µM): 100%

COc1ccnn2ncc(-c3ccnc(N(C)C)n3)c12
remaining binding (RPS6KA1 N-terminal kinase domain; binding; 1 µM): 100%

O=C(c1ccc(Nc2nccc(-c3cc4ccccc4s3)n2)cc1)N1CCC(N2CCCC2)CC1
remaining binding (RPS6KA1 N-terminal kinase domain; binding; 1 µM): 100%

O=C(Nc1c[nH]nc1C(=O)NC1CCNCC1)c1cc(F)cc(F)c1
remaining binding (RPS6KA1 N-terminal kinase domain; binding; 1 µM): 100%

CN(c1nccc(-c2cnn3ncccc23)n1)C1CC1
remaining binding (RPS6KA1 N-terminal kinase domain; binding; 1 µM): 100%

CCS(=O)(=O)c1cc2cc(C[C@@](O)(CC(C)(C)c3ccc(F)cc3C(N)=O)C(F)(F)F)[nH]c2cn1
remaining binding (RPS6KA1 N-terminal kinase domain; cell-free assay; 1 µM): 100%

C[C@@H](c1ccc(-n2cnc3c(N)ncnc32)cc1)N1CCc2nn(C)c(Cc3ccccc3)c2C1=O
remaining binding (RPS6KA1 N-terminal kinase domain; binding; 0.1 µM): 96%

O=C(NCCCN1CCOCC1)c1ccc(Nc2ncc(Cl)c(-c3ccc(Cl)s3)n2)cc1
remaining binding (RPS6KA1 C-terminal kinase domain; binding; 1 µM): 72%

FC(F)(F)Oc1cccc(-c2cnc3ccc(-c4ccncc4)nn23)c1
remaining binding (RPS6KA1 N-terminal kinase domain; binding; 5 µM): 63%

N[C@H]1CCN(c2nccc(-c3cnn4ncccc34)n2)C1
remaining binding (RPS6KA1 N-terminal kinase domain; binding; 1 µM): 100%

O=C(c1ccc(Nc2ncc(Cl)c(-c3cc4ccccc4s3)n2)cc1)N1CCC(N2CCCC2)CC1
remaining binding (RPS6KA1 N-terminal kinase domain; binding; 1 µM): 63%

C[C@@H]1CCN(c2nccc(-c3cnn4ncccc34)n2)C1
remaining binding (RPS6KA1 C-terminal kinase domain; binding; 1 µM): 47%

CC(C)CC(=O)N1CCc2nc(-c3ccc(Br)cc3)nc(N(C)Cc3ccccc3)c2C1
remaining binding (RPS6KA1 N-terminal kinase domain; cell-free assay; 0.1 µM): 93%

CNC(=O)[C@@H]1CC[C@@H](n2c(-c3ccc4cnccc4c3)nc3ccc(C(=O)NCc4cccc(C(N)=O)c4)cc32)C1
remaining binding (RPS6KA1 N-terminal kinase domain; binding; 1 µM): 100%

CCC(=N\O)/C(C)=C/c1ccc(F)cc1
remaining binding (RPS6KA1 N-terminal kinase domain; cell-free assay; 1 µM): 100%

CN(CCCC(F)(F)F)c1nccc(-c2cnn3ncccc23)n1
remaining binding (RPS6KA1 N-terminal kinase domain; binding; 1 µM): 100%

Nc1ncc2c(n1)-c1c([nH]c3ccc(C#CC4CC4)cc13)CCCC2
remaining binding (RPS6KA1 C-terminal kinase domain; binding; 1 µM): 86%

O=C(c1ccc(Nc2ncc(Cl)c(-c3ccc(Cl)s3)n2)cc1)N1CCC(N2CCCC2)CC1
remaining binding (RPS6KA1 N-terminal kinase domain; binding; 1 µM): 53%

c1cncc(-c2cccc(Nc3nccc(NC4CCCCC4)n3)c2)c1
remaining binding (RPS6KA1 N-terminal kinase domain; binding; 10 µM): 9.9%

O=C(N1CCS(=O)(=O)CC1)N1C[C@H](c2ccc(OC(F)(F)F)cc2)C[C@H](c2nc(C3CC3)no2)C1
remaining binding (RPS6KA1 C-terminal kinase domain; cell-free assay; 1 µM): 100%

COc1cnc(Nc2cccc(S(N)(=O)=O)c2)nc1N1CCN(c2ccccc2)CC1
remaining binding (RPS6KA1 C-terminal kinase domain; binding; 1 µM): 83%

CN(C)c1ncc(F)c(-c2cnn3ncccc23)n1
remaining binding (RPS6KA1 N-terminal kinase domain; binding; 1 µM): 100%

Cc1cnc(Nc2ccc(C(=O)N3CCC(N4CCCC4)CC3)cc2)nc1-c1cc2ccccc2s1
remaining binding (RPS6KA1 C-terminal kinase domain; binding; 1 µM): 74%

CC1CCCN1c1nccc(-c2cnn3ncccc23)n1 (stereo not shown)
remaining binding (RPS6KA1 N-terminal kinase domain; binding; 1 µM): 100%

O=C(NCCCC1CCCCC1)c1ccc(CNC(=O)c2cnn(-c3ccccc3)c2C(F)(F)F)cc1
remaining binding (RPS6KA1 N-terminal kinase domain; cell-free assay; 0.1 µM): 100%
